Laboratory results from ChEMBL document CHEMBL1145867, “Muraymycins, novel peptidoglycan biosynthesis inhibitors: synthesis and SAR of their analogues” (2003).
In brackets after ≈: the same amount, converted by molar mass. Activity calls are given as the source filed them. The rule behind the calls is not given here.

Key:
[1] = test system: Staphylococcus sp.; test: In vitro antimicrobial activity against Staphylococci; format: functional, staphyl ococcus species
Procedure, shortened: (§1)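 Broth microdilution per NCCLS guidance. Serial dilutions of each agent in microtiter plates are inoculated with each organism to 10⁵ CFU/mL and incubated 18–22 h at 35 C in ambient air. MIC is the lowest concentration giving complete growth inhibition, judged by the unaided eye.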

[2] = The inhibitory activity of compound against MraY or MurG at 25 ug/mL; No Inhibition
[3] = The inhibitory activity of compound against MraY or MurG at 50 ug/mL; No Inhibition
[4] = test system: Bacteria; test: In vitro antimicrobial activity against gram-negative organisms (10); format: functional; procedure, shortened: as §1
[5] = The inhibitory activity of compound against MraY or MurG at 100 ug/mL; No Inhibition
[6] = The inhibitory activity of compound against MraY or MurG at 6.25 ug/mL; No Inhibition
[7] = test system: Enterococcus sp.; test: In vitro antimicrobial activity against Enterococci; format: functional; procedure, shortened: as §1
[8] = The inhibitory activity of compound against MraY or MurG at 12.5 ug/mL; No Inhibition

Compound | MIC [1] [µg/mL] | Inhibitory activity [2] | Inhibitory activity [3] | MIC [4] [µg/mL] | Inhibitory activity [5] | Inhibitory activity [6] | MIC [7] [µg/mL] | Inhibitory activity [8]
COc1ccc(Cn2c(=O)ccn([C@@H]3OC([C@H](O)[C@H](NCCCNC(=O)[C@@H](CC(C)C)NC(=O)[C@H](CCCN=C(N)N)NC(=O)N[C@H](C(=O)O)C(C)C)C(=O)O)[C@@H](O)[C@H]3O)c2=O)cc1 (stereo partly drawn) | > 128 | inactive | inactive | > 128 | inactive | inactive | > 128 | inactive
COc1ccc(Cn2c(=O)ccn([C@@H]3OC([C@H](O)[C@H](NCCCNC(=O)[C@@H](CC(C)C)NC(=O)OCc4ccccc4)C(=O)OC(C)(C)C)[C@@H](O)[C@H]3O)c2=O)cc1 (stereo partly drawn) | > 128 |  |  | > 128 |  |  | > 128 | 
COc1ccc(Cn2c(=O)ccn([C@@H]3OC([C@H](O)[C@H](NCCCNC(=O)[C@@H](CC(C)C)NC(=O)OCc4ccccc4)C(=O)O)[C@@H](O)[C@H]3O)c2=O)cc1 (stereo partly drawn) | > 128 |  |  | > 128 |  |  | 128 (≈ 173 µM) | 
COc1ccc(Cn2c(=O)ccn([C@@H]3OC([C@H](O)[C@H](NCCCNC(=O)[C@H](N)CC(C)C)C(=O)O)[C@@H](O)[C@H]3O)c2=O)cc1 (stereo partly drawn) | > 128 |  |  | > 128 |  |  | 128 (≈ 211 µM) | 
CC(C)C(O)[C@@H](NC(=O)OCc1ccccc1)C(=O)NCCCN[C@H](C(=O)OC(C)(C)C)[C@@H](O)C1O[C@@H](n2ccc(=O)[nH]c2=O)[C@H](O[Si](C)(C)C(C)(C)C)[C@@H]1O[Si](C)(C)C(C)(C)C (stereo partly drawn) | > 128 |  |  | > 128 |  |  | 64 (≈ 69.4 µM) | 

Continued, values first:

MIC [1] [µg/mL] | Inhibitory activity [2] | Inhibitory activity [3] | MIC [4] [µg/mL] | Inhibitory activity [5] | Inhibitory activity [6] | MIC [7] [µg/mL] | Inhibitory activity [8] | Compound
> 128 |  |  | > 128 |  |  | 4 (≈ 3.58 µM) |  | COc1ccc(Cn2c(=O)ccn([C@@H]3OC([C@H](O)[C@H](NCCCNC(=O)[C@@H](CC(=O)OCc4ccccc4)NC(=O)OCc4ccccc4)C(=O)OC(C)(C)C)[C@@H](O[Si](C)(C)C(C)(C)C)[C@H]3O[Si](C)(C)C(C)(C)C)c2=O)cc1 (stereo partly drawn)
> 128 |  |  | > 128 |  |  | > 128 |  | COc1ccc(Cn2c(=O)ccn([C@@H]3OC([C@H](O)[C@H](NCCCNC(=O)[C@@H](CCCCNC(=O)OCc4ccccc4)NC(=O)OCc4ccccc4)C(=O)OC(C)(C)C)[C@@H](O[Si](C)(C)C(C)(C)C)[C@H]3O[Si](C)(C)C(C)(C)C)c2=O)cc1 (stereo partly drawn)
> 128 |  |  | > 128 |  |  | 128 (≈ 123 µM) |  | COc1ccc(Cn2c(=O)ccn([C@@H]3OC([C@H](O)[C@H](NCCCNC(=O)[C@H](NC(=O)OCc4ccccc4)C(O)C(C)C)C(=O)OC(C)(C)C)[C@@H](O[Si](C)(C)C(C)(C)C)[C@H]3O[Si](C)(C)C(C)(C)C)c2=O)cc1 (stereo partly drawn)
128 (≈ 97.4 µM) |  |  | 64 (≈ 48.7 µM) |  |  | 64 (≈ 48.7 µM) |  | COc1ccc(Cn2c(=O)ccn([C@@H]3OC([C@H](O)[C@H](NCCCNC(=O)[C@H](NC(=O)[C@H](CCC/N=C(\N)N[N+](=O)[O-])NC(=O)N[C@H](C(=O)OCc4ccccc4)C(C)C)C(C)O)C(=O)OC(C)(C)C)[C@@H](O[Si](C)(C)C(C)(C)C)[C@H]3O[Si](C)(C)C(C)(C)C)c2=O)cc1 (stereo partly drawn)
> 128 |  |  | > 128 |  |  | 128 (≈ 130 µM) |  | COc1ccc(Cn2c(=O)ccn([C@@H]3OC([C@H](O)[C@H](NCCCNC(=O)[C@@H](C)NC(=O)OCc4ccccc4)C(=O)OC(C)(C)C)[C@@H](O[Si](C)(C)C(C)(C)C)[C@H]3O[Si](C)(C)C(C)(C)C)c2=O)cc1 (stereo partly drawn)
128 (≈ 117 µM) |  |  | > 128 |  |  | > 128 |  | COc1ccc(Cn2c(=O)ccn([C@@H]3OC([C@H](O)[C@H](NCCCNC(=O)[C@@H](CCC(=O)OC(C)(C)C)NC(=O)OCc4ccccc4)C(=O)OC(C)(C)C)[C@@H](O[Si](C)(C)C(C)(C)C)[C@H]3O[Si](C)(C)C(C)(C)C)c2=O)cc1 (stereo partly drawn)
